Assays:
Assay type in all cases: functional
Saccharomyces cerevisiae [1] = assay: Antifungal activity against Saccharomyces cerevisiae harboring heterozygousYDL144C deletion mutant assessed as sensitivity by measuring ratio of control intensity to treatment intensity by chemogenomic screening analysis relative to control
Saccharomyces cerevisiae [2] = assay: Antifungal activity against Saccharomyces cerevisiae harboring heterozygous ENP1 deletion mutant assessed as sensitivity by measuring ratio of control intensity to treatment intensity by chemogenomic screening analysis relative to control
Trichuris muris [3] = assay: Antinematodal activity against Trichuris muris assessed as inhibition of worm motility at day 1 by worminator analysis
Summary of the method: (§1)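 Two adult worms per well in RPMI-1640 (25 mM HEPES, 2.0 g/L NaHCO₃, 5% heat-inactivated FBS, 1X antibiotic/antimycotic), 4 replicate wells, 6 days at 37°C, 5% CO₂. Motility recorded 60 s per plate as pixels displaced/s on days 0, 1, 2, 3 and 6. Inhibition = (1 − treated MMU/mean 1% DMSO control MMU) × 100, floored at zero. IC₅₀ from 3- and 6-point dilutions.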

Trichuris muris [4] = assay: Antinematodal activity against Trichuris muris assessed as inhibition of worm motility at day 5 by worminator analysis; conditions: time 5 day
Brugia pahangi [5] = assay: Antinematodal activity against Brugia pahangi assessed as inhibition of worm motility at day 3 by worminator analysis; conditions: time 3 day
Summary of the method: as §1, with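 “Single” for “Two”, “female worm” for “worms”, “plate” for “plate as pixels displaced/s”, “6 as pixels displaced/s.” for “6.”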

Trichuris muris [6] = assay: Antinematodal activity against Trichuris muris assessed as inhibition of worm motility at day 2 by worminator analysis; conditions: time 2 day; summary of the method: as §1
Trichuris muris [7] = assay: Antinematodal activity against Trichuris muris assessed as inhibition of worm motility at day 6 by worminator analysis; conditions: time 6 day; summary of the method: as §1
Brugia pahangi [8] = assay: Antinematodal activity against Brugia pahangi assessed as inhibition of worm motility measured immediately by worminator analysis
Summary of the method: as §1, with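 “Single” for “Two”, “female worm” for “worms”, “plate” for “plate as pixels displaced/s”, “6 as pixels displaced/s.” for “6.”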

Saccharomyces cerevisiae [9] = assay: Antifungal activity against Saccharomyces cerevisiae harboring heterozygous YPR136C deletion mutant assessed as sensitivity by measuring ratio of control intensity to treatment intensity by chemogenomic screening analysis relative to control
Brugia pahangi [10] = assay: Antinematodal activity against Brugia pahangi assessed as inhibition of worm motility at day 1 by worminator analysis; conditions: time 1 day
Summary of the method: as §1, with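 “Single” for “Two”, “female worm” for “worms”, “plate” for “plate as pixels displaced/s”, “6 as pixels displaced/s.” for “6.”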

Brugia pahangi [11] = assay: Antinematodal activity against Brugia pahangi assessed as inhibition of worm motility at day 6 by worminator analysis; conditions: time 6 day
Summary of the method: as §1, with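 “Single” for “Two”, “female worm” for “worms”, “plate” for “plate as pixels displaced/s”, “6 as pixels displaced/s.” for “6.”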

Brugia pahangi [12] = assay: Antinematodal activity against Brugia pahangi assessed as inhibition of worm motility at day 2 by worminator analysis; conditions: time 2 day
Summary of the method: as §1, with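 “Single” for “Two”, “female worm” for “worms”, “plate” for “plate as pixels displaced/s”, “6 as pixels displaced/s.” for “6.”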

Trichuris muris [13] = assay: Antinematodal activity against Trichuris muris assessed as inhibition of worm motility measured immediately by worminator analysis; summary of the method: as §1
Saccharomyces cerevisiae [14] = assay: Antifungal activity against Saccharomyces cerevisiae harboring heterozygous HYP2 deletion mutant assessed as sensitivity by measuring ratio of control intensity to treatment intensity by chemogenomic screening analysis relative to control
Saccharomyces cerevisiae [15] = assay: Antifungal activity against Saccharomyces cerevisiae harboring heterozygous UTP14 deletion mutant assessed as sensitivity by measuring ratio of control intensity to treatment intensity by chemogenomic screening analysis relative to control

SMILES: CN(CCc1ccccc1)CC(O)(Cn1cncn1)c1ccc(F)cc1F.Cl (stereo not given)
- log2(ratio) (Saccharomyces cerevisiae [1]): -4.93
- log2(ratio) (Saccharomyces cerevisiae [2]): -2.17
- inhibition (INH) (Trichuris muris [3]): 15%
- inhibition (INH) (Trichuris muris [4]): 1%
- inhibition (INH) (Brugia pahangi [5]): 8%
- inhibition (INH) (Trichuris muris [6]): 10%
- inhibition (INH) (Trichuris muris [7]): 0%
- inhibition (INH) (Brugia pahangi [8]): 32%
- log2(ratio) (Saccharomyces cerevisiae [9]): -3.12
- inhibition (INH) (Brugia pahangi [10]): 19%
- inhibition (INH) (Brugia pahangi [11]): 14%
- inhibition (INH) (Brugia pahangi [12]): 6%
- inhibition (INH) (Trichuris muris [13]): 15%
- log2(ratio) (Saccharomyces cerevisiae [14]): -2.45
- log2(ratio) (Saccharomyces cerevisiae [15]): -5.53

Reference: ChEMBL document CHEMBL5375965, “Discovery of New Broad-Spectrum Anti-Infectives for Eukaryotic Pathogens Using Bioorganometallic Chemistry” (J Med Chem, 2023)
